Experimental data published in PMC9358627 (Journal of clinical pharmacology, 2021).
Read-outs that look alike come from different tables or passages of the source. Each block holds one molecule with its values, some of them ahead of it.

What was measured:
[1] = format: in vivo, human; conditions: for AUC: Mycophenolic acid AUC6-12hr
How it was run: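 Steady state with the same oral dose for ≥7 days, calcineurin inhibitor co-therapy. Pre-dose sample, then dosing ~7 AM, meals at 4 h, serial sampling over 12 h. Plasma iced, centrifuged, stored −70°C. LC/MS of test compound and its glucuronide, LLOQ 0.072 µg/mL. Non-compartmental AUC0-12h by linear trapezoidal rule. […] AUC6-12h/AUC0-12h gauges enterohepatic circulation.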

[2] = format: in vivo; conditions: human, plasma, oral, C12hr, phenotypic mean (±95% CI)
How it was run: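 Stable kidney transplant recipients had held fixed doses for ≥7 days. Around 7 AM, after a 0-h draw, they took the oral test compound with a calcineurin inhibitor. Plasma was sampled serially over 12 h, iced, spun and stored at −70°C. LC/MS with internal standards (LLOQ 0.072 µg/mL) gave the 12-h trough. Three ABCC2 SNPs were TaqMan-genotyped in duplicate. THESIAS maximum-likelihood analysis estimated haplotype phenotypic means with 95% CI.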

[3] = Mycophenolic acid pharmacokinetic parameters by individual ABCC2 SNP genotype; format: in vivo; conditions: human, plasma, oral, mean; for AUC(0-t): Mycophenolic acid AUC0-12hr; for clearance: Mycophenolic acid Clearance
How it was run: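 Stable transplant recipients were studied at steady state. Oral test compound was given with a calcineurin inhibitor, with meals 4 h post-dose. Serial 12-h plasma was analysed by LC/MS (standard curve 0.145–15.5 µg/mL). AUC0-12h came from the linear trapezoidal rule, non-compartmental. […] ABCC2 −24C>T, 1249G>A and 3972C>T were genotyped by TaqMan allelic discrimination, 10 ng DNA, in duplicate.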

[4] = following oral drug administration; attributed to enterohepatic circulation; ref [8],[12]; cited from earlier work
[5] = human, in vivo, oral
How it was run: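 Patients at steady state, same oral calcineurin inhibitor dose for ≥7 days. 0-h blood drawn before the ~7 AM dose to give trough. Samples iced, centrifuged, harvested within 60 min, stored −70°C until assay.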

[6] = ABCC2 1249 G>A (rs2273697) All, N=147
[7] = ABCC2 3972 C>T (rs 3740066) All, N=146
[8] = ABCC2 −24C>T (rs717620) All, N=147

Mycophenolic acid CL/F ([1]; All (N=147), steady state, oral, mean ± SD): 15.99 ± 9.41 L/h
Enterohepatic Recirculation, patients ([1]; Cyclosporine (n=80), 36 patients): 36 (45.0%)
Mycophenolic acid CL/F ([1]; Cyclosporine Group (n=80), mycophenolate mofetil, mean ± SD): 20.50 ± 9.99 L/h
Mycophenolic acid AUC0-12hr ([1]; Cyclosporine Group (n=80), mean ± SD): 40.82 ± 17.60 mg●hr/L
Enterohepatic Recirculation, patients ([1]; Tacrolimus (n=67), 52 patients): 52 (77.61%)
Mycophenolic acid CL/F ([1]; Tacrolimus Group (n=67), enteric-coated mycophenolate sodium, mean ± SD): 10.60 ± 4.71 L/h
AUC(0-t) ([1]; human, plasma, oral, Mycophenolic acid AUC0-12hr, Tacrolimus Group (n=67), mean ± SD): 68900 ± 30900 ng·h/mL
AUC ([1]; human, plasma, oral, All (N=147), mean ± SD): 19100 ± 15200 ng·h/mL
AUC ([1]; human, plasma, oral, Cyclosporine Group (n=80), mean ± SD): 13100 ± 7150 ng·h/mL
AUC ([1]; human, plasma, oral, Tacrolimus Group (n=67), mean ± SD): 26200 ± 18800 ng·h/mL
patients achieving the therapeutic range of AUC0-12h from 30 to 60 mg●h/L ([1]; patients receiving cyclosporine): 56.3%
patients achieving the therapeutic range of AUC0-12h from 30 to 60 mg●h/L ([1]; tacrolimus group): 34.3%
slower apparent clearance ([1]; tacrolimus group compared with cyclosporine group): 48%
patients exhibiting enterohepatic circulation ([1]; tacrolimus regimen): More than 75%
concentration at 12 h ([2]; All (N=147), variant haplotype (CGT)): 1010 ng/mL
concentration at 12 h ([2]; All (N=147), wildtype haplotype (CGC)): 1630 ng/mL
concentration at 12 h ([2]; Cyclosporine Group (n=80), variant haplotype (CGT)): 783 ng/mL
concentration at 12 h ([2]; Cyclosporine Group (n=80), wildtype haplotype (CGC)): 965 ng/mL
concentration at 12 h ([2]; Tacrolimus Group (n=67), variant haplotype (CGT)): 1330 ng/mL
concentration at 12 h ([2]; Tacrolimus Group (n=67), wildtype haplotype (CGC)): 2250 ng/mL
AUC(0-t) [3, 6]: 53600 ng·h/mL
AUC(0-t) [3, 7]: 53400 ng·h/mL
AUC(0-t) [3, 8]: 53600 ng·h/mL
clearance [3, 6]: 266 mL/min
clearance [3, 7]: 268 mL/min
clearance [3, 8]: 266 mL/min
Compound: COc1c(C)c2c(c(O)c1C/C=C(\C)CCC(=O)O)C(=O)OC2 [Mycophenolic acid, mycophenolic acid]
secondary mycophenolic acid peak, time of appearance [4]: 6 to 12 h

concentration at 0 h [5]: 7.2 ± 1.89 ng/mL
Compound: C=CC[C@@H]1/C=C(\C)C[C@H](C)C[C@H](OC)[C@H]2O[C@@](O)(C(=O)C(=O)N3CCCC[C@H]3C(=O)O[C@H](/C(C)=C/[C@@H]3CC[C@@H](O)[C@H](OC)C3)[C@H](C)[C@@H](O)CC1=O)[C@H](C)C[C@@H]2OC [Tacrolimus, tacrolimus]
